Active and inactive are the calls of the source.
Experiments:
Vibrio cholerae [1] = assay: Antibacterial activity against Vibrio cholerae 582 at 25 ug/ml after 24 hrs by agar dilution method; assay type: functional; conditions: Vibrio cholerae, 582, 24 h
Proteus mirabilis [2] = assay: Antibacterial activity against Proteus mirabilis 175 at 25 ug/ml after 24 hrs by agar dilution method; assay type: functional, organism-based
Outline: (§1)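 Agar dilution MIC. Compound dissolved in sterile 0.2% DMSO, diluted in distilled water and mixed into molten nutrient agar (pH 7.2–7.4) at 5, 10, 25, 50; plate with 0.2% DMSO as control. Gram-positives grown 18 h in nutrient broth, Gram-negatives in peptone water. Stationary-phase suspension set to 0.5 McFarland, diluted 1:100, spot-inoculated at about 10^5 CFU per loopful. Plates held 24 h at 37 °C (up to 72 h if needed). MIC is the lowest level with no growth.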

Leishmania donovani [3] = assay: Antileishmanial activity against Leishmania donovani MHOM/IN/1983/AG83 promastigotes infected BALB/c mouse assessed as spleen weight at 12.5 mg/kg, ip administered two times per week for 4 weeks; assay type: functional; conditions: route intraperitoneal
Outline: (§2)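 BALB/c mice (4-6 weeks) were infected iv with 2 × 10^7 freshly transformed promastigotes. One month later, groups were dosed ip in 0.2% Tween 80 in PBS (0.02 M), twice weekly for one month (8 doses); controls got vehicle only. Mice were killed one month post-treatment and spleen and liver were weighed. Parasite load came from Giemsa impression smears as organ weight (mg) × amastigotes per cell nucleus × 2 × 10^5. Values are mean ± S.E. of 5 mice; unpaired t-test.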

Mus musculus [4] = assay: Toxicity in BALB/c mouse assessed as effect on serum glutamate pyruvate transaminase levels at 12.5 mg/kg, ip administered two times per week for 4 weeks; assay type: organism-based; parameters: dose 12.5 mg/kg, route intraperitoneal; conditions: in vivo, 672 h
Outline: (§3)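 Normal BALB/c mice were dosed ip twice per week for 4 weeks. Blood was collected one month after treatment, and serum SGPT and SGOT (IU/l) and blood urea (mg/dl) were measured with commercial kits and compared with untreated normal mice.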

Leishmania donovani [5] = assay: Antileishmanial activity against Leishmania donovani MHOM/IN/1983/AG83 promastigotes assessed as induction of kinetoplast enlargement at 11.5 ug/ml after 2 hrs by transmission electron microscopy; assay type: functional, organism-based
Shigella dysenteriae [6] = assay: Antibacterial activity against Shigella dysenteriae 6 NCTC 100/54 at 10 ug/ml after 24 hrs by agar dilution method; assay type: functional, organism-based
Pseudomonas aeruginosa [7] = assay: Antibacterial activity against Pseudomonas aeruginosa ATCC 27853 at 25 ug/ml after 24 hrs by agar dilution method; assay type: functional; conditions: ATCC 27853, 24 h; outline: as §1
Bacillus licheniformis [8] = assay: Antibacterial activity against […] Bacillus licheniformis NCTC 10341 at 5 ug/ml after 24 hrs by agar dilution method; assay type: functional, organism-based; outline: as §1
Escherichia coli [9] = assay: Antibacterial activity against Escherichia coli ATCC 25938 at 50 ug/ml after 24 hrs by agar dilution method; assay type: functional; conditions: ATCC 25938, 24 h; outline: as §1
Escherichia coli [10] = assay: Antibacterial activity against Escherichia coli K-12 Row at 10 ug/ml after 24 hrs by agar dilution method; assay type: functional, organism-based; outline: as §1
Salmonella typhimurium [11] = assay: Antibacterial activity against Salmonella Typhimurium NCTC 74 after 24 hrs by agar dilution method; assay type: functional, Salmonella enterica subsp. enterica serovar Typhimurium; conditions: Salmonella enterica, NCTC 74, 24 h; outline: as §1
[12] = Down regulation of TNFalpha release Leishmania donovani MHOM/IN/1983/AG83 infected interferon gamma-stimulated golden Syrian hamster peritoneal macrophages; assay type: functional, cell-based; conditions: Mesocricetus auratus; Macrophage
Pseudomonas aeruginosa [13] = assay: Antibacterial activity against Pseudomonas aeruginosa ATCC 27853 at 5 ug/ml after 24 hrs by agar dilution method; assay type: functional, organism-based; outline: as §1
Staphylococcus aureus [14] = assay: Antibacterial activity against Staphylococcus aureus ML6 ug/ml after 24 hrs by agar dilution method; assay type: functional; conditions: ML6, 24 h; outline: as §1
Leishmania donovani [15] = assay: Antileishmanial activity against Leishmania donovani MHOM/IN/1983/AG83 promastigotes infected BALB/c mouse assessed as reduction in liver parasite burden at 12.5 mg/kg, ip administered two times per week for 4 weeks relative to control; assay type: functional; parameters: scale not given: the % may be the effect or the level left; conditions: route intraperitoneal; outline: as §2
Salmonella typhimurium [16] = assay: Antibacterial activity against Salmonella Typhimurium NCTC 74 at 10 ug/ml after 24 hrs by agar dilution method; assay type: functional, organism-based; conditions: Salmonella enterica subsp. enterica serovar Typhimurium; outline: as §1
Escherichia coli [17] = assay: Antibacterial activity against Escherichia coli K-12 Row at 50 ug/ml after 24 hrs by agar dilution method; assay type: functional; outline: as §1
Mus musculus [18] = assay: Toxicity in BALB/c mouse assessed as effect on serum glutamate oxaloacetate transaminase levels at 5.5 mg/kg, ip administered two times per week for 4 weeks; assay type: organism-based; parameters: dose 5.5 mg/kg, route intraperitoneal; conditions: in vivo, 672 h; outline: as §3
Pseudomonas aeruginosa [19] = assay: Antibacterial activity against Pseudomonas aeruginosa ATCC 27853 at 10 ug/ml after 24 hrs by agar dilution method; assay type: functional, organism-based; outline: as §1
Shigella dysenteriae [20] = assay: Antibacterial activity against Shigella dysenteriae 6 NCTC 100/54 after 24 hrs by agar dilution method; assay type: functional; conditions: 6 NCTC 100/54, 24 h
Vibrio cholerae [21] = assay: Antibacterial activity against Vibrio cholerae 569B at 25 ug/ml after 24 hrs by agar dilution method; assay type: functional
Leishmania donovani [22] = assay: Antileishmanial activity against Leishmania donovani MHOM/IN/1983/AG83 promastigotes assessed as induction of vacuolization at 2 ug/ml after 2 hrs by transmission electron microscopy; assay type: functional, organism-based
Outline: (§4)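 Log-phase promastigotes, grown at 22 °C in M199 with 10% FBS, were exposed for 2 h to the compound; controls received 0.1% DMSO alone. Cells were then sectioned, stained on copper grids with uranyl acetate and lead acetate for 10-15 min each, and examined by TEM for ultrastructural changes.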

Bacillus licheniformis [23] = assay: Antibacterial activity against […] Bacillus licheniformis NCTC 10341 after 24 hrs by agar dilution method; assay type: functional; conditions: NCTC 10341, 24 h; outline: as §1
Leishmania donovani [24] = assay: Antileishmanial activity against Leishmania donovani MHOM/IN/1983/AG83 promastigotes assessed as induction of chromatin condensation at 2 ug/ml after 2 hrs by transmission electron microscopy; assay type: functional, organism-based
Vibrio cholerae [25] = assay: Antibacterial activity against Vibrio cholerae 582 at 5 ug/ml after 24 hrs by agar dilution method; assay type: functional; conditions: Vibrio cholerae, 582, 24 h
Proteus mirabilis [26] = assay: Antibacterial activity against Proteus mirabilis 175 at 50 ug/ml after 24 hrs by agar dilution method; assay type: functional; conditions: Proteus mirabilis, 175, 24 h; outline: as §1
Shigella dysenteriae [27] = assay: Antibacterial activity against Shigella dysenteriae 7 NCTC 519/66 after 24 hrs by agar dilution method; assay type: functional; conditions: 7 NCTC 519/66, 24 h
Leishmania donovani [28] = assay: Antileishmanial activity against Leishmania donovani MHOM/IN/1983/AG83 promastigotes assessed as induction of vacuolization at 11.5 ug/ml after 2 hrs by transmission electron microscopy; assay type: functional, organism-based; outline: as §4
Staphylococcus aureus [29] = assay: Antibacterial activity against Staphylococcus aureus ML145 at 25 ug/ml after 24 hrs by agar dilution method; assay type: functional; conditions: ML145, 24 h; outline: as §1
Escherichia coli [30] = assay: Antibacterial activity against Escherichia coli K-12 Row at 25 ug/ml after 24 hrs by agar dilution method; assay type: functional, organism-based; outline: as §1
Escherichia coli [31] = assay: Antibacterial activity against Escherichia coli ATCC 25938 after 24 hrs by agar dilution method; assay type: functional; conditions: ATCC 25938, 24 h; outline: as §1
Mus musculus [32] = assay: Toxicity in BALB/c mouse assessed as effect on blood urea levels at 5.5 mg/kg, ip administered two times per week for 4 weeks; assay type: organism-based; parameters: dose 5.5 mg/kg, route intraperitoneal; conditions: in vivo, 672 h; outline: as §3
Bacillus licheniformis [33] = assay: Antibacterial activity against […] Bacillus licheniformis NCTC 10341 at 10 ug/ml after 24 hrs by agar dilution method; assay type: functional, organism-based; outline: as §1
Proteus mirabilis [34] = assay: Antibacterial activity against Proteus mirabilis 7 at 25 ug/ml after 24 hrs by agar dilution method; assay type: functional, organism-based; outline: as §1

Clc1ccc(OCOc2ccc(Cl)c3cccnc23)c2ncccc12
98.49%: Activity (Leishmania donovani [15])
Non-toxic: Activity (Mus musculus [4]) | Activity (Mus musculus [18]) | Activity (Mus musculus [32])
100%: inhibition at 25 µg/mL (Vibrio cholerae [1]) | inhibition at 25 µg/mL (Pseudomonas aeruginosa [7]) | inhibition at 50 µg/mL (Escherichia coli [9]) | inhibition at 50 µg/mL (Escherichia coli [17]) | inhibition at 25 µg/mL (Vibrio cholerae [21]) | inhibition at 5 µg/mL (Vibrio cholerae [25]) | inhibition at 50 µg/mL (Proteus mirabilis [26]) | inhibition at 25 µg/mL (Staphylococcus aureus [29])
50 µg/mL: MIC (Salmonella typhimurium [11]) | MIC (Shigella dysenteriae [20]) | MIC (Bacillus licheniformis [23]) | MIC (Escherichia coli [31])
inactive: Activity (Proteus mirabilis [2]) | Activity (Shigella dysenteriae [6]) | Activity (Bacillus licheniformis [8]) | Activity (Escherichia coli [10]) | Activity (Pseudomonas aeruginosa [13]) | Activity (Salmonella typhimurium [16]) | Activity (Pseudomonas aeruginosa [19]) | Activity (Escherichia coli [30]) | Activity (Bacillus licheniformis [33]) | Activity (Proteus mirabilis [34])
10 µg/mL: MIC (Staphylococcus aureus [14]) | MIC (Shigella dysenteriae [27])
active: Activity (Leishmania donovani [5]) | Activity [12] | Activity (Leishmania donovani [22]) | Activity (Leishmania donovani [24]) | Activity (Leishmania donovani [28])
90 mg: Activity (Leishmania donovani [3])

From ChEMBL document CHEMBL1153864, “Phase transfer catalyzed synthesis of bis-quinolines: antileishmanial activity in experimental visceral leishmaniasis and in vitro antibacterial evaluation” (Eur J Med Chem, 2009)
